# Experimental data reported in ChEMBL document CHEMBL5678815 (Clin Cancer Res, 2017).
# The source made the active and inactive calls. The rule behind the calls is not given here.
# Legend:
# Splenocyte [1] = test: In vivo inhibition of BCR signaling in female […] mouse assessed as CD69 expression at 2.9 mg/kg, po administered and measured after stimulation with anti-IgM for 18 h by flow cytometry analysis; assay type: functional, organism-based
# Summary of the method: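 Female C57BL/6 mice (5/group/dose) were gavaged orally with vehicle or drug at 0.1–30 mg/kg, and spleens were harvested after 3 h. Splenocytes were stimulated with anti-IgM at 10μg/mL for 18 h at 37°C in 5% CO2, then Fc-blocked and stained for CD19 and CD69, with 7-AAD marking dead cells. CD69 on CD19+ B-cells was read by flow cytometry, acquiring >5,000 gated CD19+ cells.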
# [2] = In vivo inhibition of BCR signaling in female […] mouse assessed as B-cell function at 25 mg/kg, po administered for 24 hrs and measured after stimulation with anti-IgM for 18 h by flow cytometry analysis relative to control; assay type: functional, Splenocyte; design: scale not given: the % may be the effect or the level left
# Summary of the method: (§1)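 Female C57BL/6 mice (5/group) received vehicle or 25 mg/kg drug by oral gavage at time zero, with spleens taken at time points from 3 to 24 h. Splenocytes were stimulated ex vivo with goat anti-mouse IgM at 10μg/mL for 18 h at 37°C in 5% CO2, then Fc-blocked and stained for CD19 plus CD69, CD86 or phospho-S6(S235/236), with 7-AAD to exclude dead cells. Read-out was flow cytometry on >5,000 gated CD19+ cells, compared with vehicle.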
# Splenocyte [3] = test: In vivo inhibition of BCR signaling in female […] mouse assessed as change in CD86 expression at 25 mg/kg, po administered and measured after stimulation with anti-IgM for 18 h by flow cytometry analysis; assay type: functional, organism-based; summary of the method: as §1
# Splenocyte [4] = test: In vivo inhibition of BCR signaling in female […] mouse assessed as change in phospho-S6 expression at 25 mg/kg, po administered and measured after stimulation with anti-IgM for 18 h by flow cytometry analysis; assay type: functional, organism-based; summary of the method: as §1
structure (smiles),measurement,setting,value
C=CC(=O)N1CCC[C@@H](n2nc(-c3ccc(Oc4ccccc4)cc3)c3c(N)ncnc32)C1 [IBRUTINIB],Activity,Splenocyte [1],Active
same,Activity,[2],~70%
same,Activity,Splenocyte [3],Active
same,Activity,Splenocyte [4],Active
